Results taken from ChEMBL document CHEMBL1149693, “Selective reversible inhibition of human butyrylcholinesterase by aryl amide derivatives of phenothiazine” (Bioorg Med Chem, 2007).
Active and inactive are the calls of the source. The calls are words filed in the database; no cut-off is given here.

Experiments:
Cholinesterase = Cholinesterase (Homo sapiens, UniProt P06276); assay: Inhibition of human plasma BuChE activity; type: cell-free
Outline: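 Modified Ellman assay with purified human serum BuChE (0.05 U) in 0.005% gelatin, buffered DTNB pH 8.0. Inhibitor in 50% aqueous acetonitrile (1.67% v/v final), 1:10 serial dilutions. Butyrylthiocholine 3 × 10^-5 to 1.6 × 10^-4 M. A412 read every 5 s for 1 min at 23 °C, at least triplicate. Ki from slope replot of Lineweaver–Burk lines (no inhibitor, two inhibitor levels).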

[1] = molecular target: Acetylcholinesterase (Homo sapiens) (UniProt P22303); assay: Inhibition of recombinant human AChE activity
Outline: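 Ellman-type assay with recombinant human AChE (0.03 U) in 0.005% gelatin and buffered DTNB pH 8.0. Inhibitor in 50% aqueous acetonitrile, tested as 1:10 serial dilutions. Acetylthiocholine 3 × 10^-5 to 1.6 × 10^-4 M. Absorbance at 412 nm every 5 s over 1 min, 23 °C, generally triplicate and averaged. Lineweaver–Burk plots with and without inhibitor.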

Chain of Cholinesterase (P06276 whole entry): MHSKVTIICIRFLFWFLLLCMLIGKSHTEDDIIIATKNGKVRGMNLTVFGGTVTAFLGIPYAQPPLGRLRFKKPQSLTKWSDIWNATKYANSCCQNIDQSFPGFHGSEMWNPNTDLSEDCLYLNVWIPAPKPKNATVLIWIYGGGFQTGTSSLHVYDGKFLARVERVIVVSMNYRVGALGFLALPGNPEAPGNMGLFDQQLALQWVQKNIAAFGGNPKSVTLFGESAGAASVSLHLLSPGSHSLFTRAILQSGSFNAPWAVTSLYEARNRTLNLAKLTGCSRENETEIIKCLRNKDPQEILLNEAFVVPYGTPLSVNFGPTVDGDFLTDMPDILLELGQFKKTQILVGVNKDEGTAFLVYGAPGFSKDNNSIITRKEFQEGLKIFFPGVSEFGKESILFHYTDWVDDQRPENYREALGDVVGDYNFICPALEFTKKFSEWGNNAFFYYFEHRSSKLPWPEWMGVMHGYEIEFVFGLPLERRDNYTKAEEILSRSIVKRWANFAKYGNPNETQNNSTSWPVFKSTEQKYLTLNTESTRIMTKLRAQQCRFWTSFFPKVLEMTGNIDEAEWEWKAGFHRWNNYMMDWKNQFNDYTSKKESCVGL
Chain of Acetylcholinesterase (Homo sapiens) (P22303 whole entry): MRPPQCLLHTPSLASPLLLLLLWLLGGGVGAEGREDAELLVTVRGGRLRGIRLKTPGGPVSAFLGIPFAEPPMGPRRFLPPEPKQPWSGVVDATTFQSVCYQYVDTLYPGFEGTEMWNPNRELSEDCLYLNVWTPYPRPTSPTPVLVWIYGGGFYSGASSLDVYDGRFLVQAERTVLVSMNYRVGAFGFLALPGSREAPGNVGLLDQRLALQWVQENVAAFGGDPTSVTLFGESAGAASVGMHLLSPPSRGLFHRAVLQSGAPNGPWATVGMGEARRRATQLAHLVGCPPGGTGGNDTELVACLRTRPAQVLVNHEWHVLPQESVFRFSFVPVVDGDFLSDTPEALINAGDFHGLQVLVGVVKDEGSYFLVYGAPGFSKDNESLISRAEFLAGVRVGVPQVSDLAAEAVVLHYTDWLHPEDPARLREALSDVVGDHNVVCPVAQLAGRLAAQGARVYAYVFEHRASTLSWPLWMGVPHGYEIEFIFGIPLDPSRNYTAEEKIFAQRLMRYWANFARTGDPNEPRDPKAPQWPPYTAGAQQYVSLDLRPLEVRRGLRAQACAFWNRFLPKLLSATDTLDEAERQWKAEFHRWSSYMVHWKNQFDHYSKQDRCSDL

Structure (SMILES)	Ki (Cholinesterase) [nM]	Activity [1]
Cc1ccc(C(=O)N2c3ccccc3Sc3ccccc32)cc1	2500	inactive
O=C(c1cccc(Br)c1)N1c2ccccc2Sc2ccccc21	600	inactive
O=C(Cc1ccccc1)N1c2ccccc2Sc2ccccc21	610	inactive
O=C(c1ccc([N+](=O)[O-])cc1)N1c2ccccc2Sc2ccccc21	820	inactive
O=C(CCCc1ccccc1)N1c2ccccc2Sc2ccccc21	220	inactive
O=C(c1ccccc1)N1c2ccccc2Sc2ccccc21	5800	inactive
CC(CC(=O)N1c2ccccc2Sc2ccccc21)c1ccccc1 (stereo not drawn)	1700	inactive
COc1ccc(C(=O)N2c3ccccc3Sc3ccccc32)cc1	1500	inactive
O=C(c1ccc2ccccc2c1)N1c2ccccc2Sc2ccccc21	470	inactive
O=C(CCc1ccccc1)N1c2ccccc2Sc2ccccc21	6200	inactive
CC(C(=O)N1c2ccccc2Sc2ccccc21)c1ccccc1 (stereo not drawn)	560	inactive
CCC(C(=O)N1c2ccccc2Sc2ccccc21)c1ccccc1 (stereo not drawn)	400	inactive
O=C(Cc1cccc2ccccc12)N1c2ccccc2Sc2ccccc21	90	inactive
O=C(c1c2ccccc2cc2ccccc12)N1c2ccccc2Sc2ccccc21	3.5	inactive
Cc1ccccc1C(=O)N1c2ccccc2Sc2ccccc21	3100	inactive
O=C(c1ccc(-c2ccccc2)cc1)N1c2ccccc2Sc2ccccc21	–	inactive
Cc1cccc(C(=O)N2c3ccccc3Sc3ccccc32)c1	1900	inactive
O=C(Cc1ccc2ccccc2c1)N1c2ccccc2Sc2ccccc21	28	inactive
O=C(C(=O)N1c2ccccc2Sc2ccccc21)N1c2ccccc2Sc2ccccc21	220	inactive
CC(C)(C)c1ccc(C(=O)N2c3ccccc3Sc3ccccc32)cc1	–	inactive
O=C(c1cccc2ccccc12)N1c2ccccc2Sc2ccccc21	88	inactive
CC(=O)Oc1ccc(C(=O)N2c3ccccc3Sc3ccccc32)cc1	23000	inactive
O=C(Cc1ccc(-c2ccccc2)cc1)N1c2ccccc2Sc2ccccc21	1700	inactive
O=C(/C=C/c1ccccc1)N1c2ccccc2Sc2ccccc21	2700	inactive
O=C(c1ccc(Br)cc1)N1c2ccccc2Sc2ccccc21	1300	inactive
